High-throughput results as filed in PubChem BioAssay.
IDE act – boosts human insulin-degrading enzyme activity in HEK cells; P14735; activation, % at 5.96 µM; 0.073% of 340,000 active; FAbeta-B cleavage, fluorescence polarization; 0% vehicle, 100% cell-free pure enzyme wells;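 active means activation above the mean of all tested compounds plus 3 SD, set per screening campaign, cut at about 17% in these data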
Target sequence (P14735 whole entry, looked up): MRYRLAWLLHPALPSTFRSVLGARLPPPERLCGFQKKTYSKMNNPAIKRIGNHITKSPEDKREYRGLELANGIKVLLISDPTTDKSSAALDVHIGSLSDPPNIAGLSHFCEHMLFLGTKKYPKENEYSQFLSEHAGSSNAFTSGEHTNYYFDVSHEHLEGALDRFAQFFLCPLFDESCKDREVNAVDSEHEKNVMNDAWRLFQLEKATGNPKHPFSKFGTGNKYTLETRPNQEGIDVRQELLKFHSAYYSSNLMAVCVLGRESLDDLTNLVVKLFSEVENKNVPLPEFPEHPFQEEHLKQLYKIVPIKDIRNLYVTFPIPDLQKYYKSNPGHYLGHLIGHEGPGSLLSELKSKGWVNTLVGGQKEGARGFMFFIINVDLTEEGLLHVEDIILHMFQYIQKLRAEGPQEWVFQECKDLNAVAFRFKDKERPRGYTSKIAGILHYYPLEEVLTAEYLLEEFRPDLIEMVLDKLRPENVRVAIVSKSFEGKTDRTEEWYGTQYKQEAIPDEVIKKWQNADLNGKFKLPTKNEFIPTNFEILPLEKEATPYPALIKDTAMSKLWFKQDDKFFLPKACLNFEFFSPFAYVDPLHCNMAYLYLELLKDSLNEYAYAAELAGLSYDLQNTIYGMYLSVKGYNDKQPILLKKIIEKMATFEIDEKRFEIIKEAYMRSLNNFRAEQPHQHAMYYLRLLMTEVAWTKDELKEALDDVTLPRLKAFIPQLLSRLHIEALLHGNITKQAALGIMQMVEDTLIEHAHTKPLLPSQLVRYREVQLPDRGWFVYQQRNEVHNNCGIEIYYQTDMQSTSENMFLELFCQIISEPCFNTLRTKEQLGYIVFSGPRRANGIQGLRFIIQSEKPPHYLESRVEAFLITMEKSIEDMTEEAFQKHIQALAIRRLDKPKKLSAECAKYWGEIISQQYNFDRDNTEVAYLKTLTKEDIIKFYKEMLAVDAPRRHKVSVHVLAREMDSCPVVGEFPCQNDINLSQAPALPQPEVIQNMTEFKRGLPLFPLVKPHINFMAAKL
HNF4A DNA FP – change in binding of human HNF4 alpha to DNA | P41235 | HNF4a-FITC DNA binding, fluorescence polarization, 1 h | activity change, % at 10 µM | 0.3% of 360,000 active; in the data active means activity change above about 30%, passing the limit was not always enough
CSN deneddyl inh – inhibitors of human CSN-mediated cullin deneddylation; inhibition, % at 12.5 µM; Q92905; AID 651999; Purified CSN, SCF-Nedd8-OG deneddylation, fluorescence polarization; 0.38% of 360,000 active;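 active means pattern-corrected inhibition above about 35%, with an unprinted fluorescence ratio check between 0.5 and 1.5, limit read from the data, passing the limit was not always enough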
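Test system: Human Csn5 produced in HEK293T cells | Compound: 12.5 µM single point | Times: 90 min, room temperature | Signal: Fluorescence polarization readout | Read-out basis: % inhibition of substrate cleavage by Csn5 | Controls: no-enzyme wells high, enzyme-with-substrate wells low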
TPT1 inhibitor – inhibitors of Candida albicans tRNA 2'-phosphotransferase TPT1. 0.81% of 300,000 active. recombinant caTPT1, FP RNA substrate dephosphorylation. inhibition, % at 5 µM;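 active means inhibition above the mean of all tested compounds plus 3 SD, set per screening campaign, cut at about 24% in these data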
Rpn11 inh – inhibitors of human proteasome Rpn11; AID 588493; 0.59% of 360,000 active; human 26S proteasome, Ub4-pepOG fluorescence polarization; 20S core pre-blocked with epoxomicin; O00487; inhibition, % at 20 µM;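 active means inhibition at 20 µM, scaled to each plate's controls, above about 33%, limit read from the data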
IDE cell inh – inhibits human insulin-degrading enzyme in HEK cells; P14735; FAbetaB cleavage, fluorescence polarization; inhibition, % at 5.59 µM; 0.41% of 320,000 active; AID 434962;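 active means percent inhibition above the average of all tested compounds plus 3 SD, set per screening campaign, cut at about 16% in these data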;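 further: IDE supplied by intact live HEK cells; FP after avidin binding of uncleaved biotin substrate so inhibition keeps polarization high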
TPT1 inh confirm – TPT1 (C. albicans) inhibition, confirmation | inhibition, % at 5 µM | 74% of 2,400 active | recombinant caTPT1, fluorescence polarization, RNase T1 coupled | AID 2149 | shares compounds with TPT1 inhibitor;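 active means inhibition above the primary screen limit, the mean inhibition of all tested compounds plus 3 SD, cut at about 25% in these data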
RNase T1 counter – RNase T1 inhibition in TPT1 counter-screen; inhibition, % at 5 µM; 83% of 2,400 active; RNase T1 cleavage, fluorescence polarization, 1536-well; shares compounds with TPT1 inhibitor;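 active means inhibition above the solvent-only control well mean plus 3 SD, limit set per screening run, cut at about 23% in these data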;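 further: inhibitors block cleavage so intact labeled substrate keeps polarization high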
Large screens that a line does not name were inactive (follow-up assays come after a bar, where shown). An excerpt weighted towards active compounds, which were near 1.7% of everything screened.

Cc1ccc(-c2cc(-c3ccco3)c3c(N)c(C(=O)NN)oc3n2)cc1	TPT1 inhibitor 72 | TPT1 inh confirm 35 | RNase T1 counter 43
O=C1CSC(=S)N1N=Cc1c(F)cccc1Cl	none (no result: IDE act, TPT1 inhibitor, IDE cell inh)
CC(C)(C)C1CCc2c(sc(N)c2C(N)=O)C1 (stereo not given)	TPT1 inhibitor 24.5 | TPT1 inh confirm inactive | RNase T1 counter inactive
CC(=O)c1ccccc1C(=O)N1CCCC(N2CCN(Cc3ccc4c(c3)OCO4)CC2)C1 (stereo not given)	none
CCOC(=O)NC(c1cccc(Cl)c1)C1CCCCCC1=O (stereo not given)	none
COc1ccc2ccccc2c1/C=N/N1C(=O)CSC1=S	TPT1 inhibitor 27 | TPT1 inh confirm inactive | RNase T1 counter inactive
O=C(O)C(=O)/C(=C\c1cccc(Cl)c1)c1ccc2ccccc2n1	TPT1 inhibitor 30.4 | TPT1 inh confirm 42.0 | RNase T1 counter 57.9
CCC(C)(C)C1CCc2c(sc(N)c2C(N)=O)C1 (stereo not given)	none
Cc1ccc(OCC(=O)Nc2nnc(S(=O)(=O)N3CCC(C)CC3)s2)cc1	none
CCOC(=O)c1sc(N)c(C#N)c1COC(=O)CNC(=O)c1cc(OC)c(OC)c(OC)c1	HNF4A DNA FP 99, CSN deneddyl inh 71, TPT1 inhibitor 79 (not shown: Rpn11 inh) | TPT1 inh confirm 92 | RNase T1 counter 103
Cc1ccc(S(=O)(=O)N2CCOCC2)cc1C(=O)Nc1ccncc1	none (no result: TPT1 inhibitor)
Cc1cc(-c2sccc2Br)nc(-n2cccc2)n1	none (no result: TPT1 inhibitor, IDE cell inh)
CCOC(=O)c1c(-c2ccccc2)csc1NC(=O)/C(C#N)=C/c1ccc(OC)c(OC)c1	none
CN(/C=C/C(=C/C=[N+](C)c1ccccc1)OCCCS(=O)(=O)[O-])c1ccccc1	none (not shown: Rpn11 inh)
CC(C)(C)OC(=O)N1CCc2onc(-c3ccccc3[N+](=O)[O-])c2C1=O	none (no result: IDE act, TPT1 inhibitor, Rpn11 inh, IDE cell inh)
CCN(CC)c1ccc(/C=c2\sc3nnc(-c4ccccc4Cl)n3c2=O)cc1	TPT1 inhibitor active (not shown: Rpn11 inh) | TPT1 inh confirm 176 | RNase T1 counter 163
CCOC(=O)c1c(-c2ccccc2)csc1NC(=O)/C(C#N)=C/c1ccc(O)c(OC)c1	TPT1 inhibitor 177.8 (not shown: Rpn11 inh) | TPT1 inh confirm 192.0 | RNase T1 counter 174.1
O=C(C[n+]1cc(Br)cc2ccccc21)c1ccccc1	TPT1 inhibitor 40 (not shown: Rpn11 inh) | TPT1 inh confirm 48 | RNase T1 counter 64
CCOC(=O)c1c(-c2ccc(OC)cc2)csc1/N=C/C1C(=O)CCCC1=O	TPT1 inhibitor 172 | TPT1 inh confirm 25 | RNase T1 counter 36
CCN(CC)c1ccc(/C=c2/sc3nnc(-c4ccccc4C)n3c2=O)cc1	TPT1 inhibitor 109 (not shown: Rpn11 inh) | TPT1 inh confirm 165 | RNase T1 counter 167
Cc1nn(-c2ncc(C(F)(F)F)cc2Cl)c(=O)n1-c1c(F)cccc1F	TPT1 inhibitor 32 | TPT1 inh confirm inactive | RNase T1 counter inactive
S=C(Nc1ccc(Br)cc1Cl)NN1CCOCC1	none
Cc1ccc2[nH]c3c(Cl)ncnc3c2c1	none (no result: IDE act)
Cc1cc2nc(-c3ccccc3)c(CC(C)(C)C)n2c(C)c1Br	none (no result: IDE act, TPT1 inhibitor, IDE cell inh)
C=CCNc1nc(-c2cccs2)c(CC(=O)O)s1	none
O=C(Nc1cccc(-c2nc3ncccc3o2)c1)c1cc2ccccc2o1	none
CC1=NN(c2ccccc2)C(=O)/C1=C\C=C1\N(C)c2ccccc2C1(C)C	HNF4A DNA FP 70, TPT1 inhibitor 61 (not shown: Rpn11 inh) | TPT1 inh confirm 51 | RNase T1 counter 64
N=c1c(S(=O)(=O)c2ccccc2)cc2c(=O)n3ccccc3nc2n1Cc1ccco1	TPT1 inhibitor 26 | TPT1 inh confirm inactive | RNase T1 counter inactive
O=C1C(=Cc2ccc(Br)o2)C(=O)c2ccccc21	TPT1 inhibitor 26.4 (not shown: Rpn11 inh) | TPT1 inh confirm 26.1 | RNase T1 counter 28.4
